These molecules were tested against Adenosine receptor A2a (Homo sapiens, UniProt P29274) (assay: Displacement of [3H]ZM241385 from human AA2AR expressed in HEK293T cells after 2 hrs by liquid scintillation counter).
Type: cell-based, HEK-293T
How it was run: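 Membranes of HEK293T cells stably expressing AA2AR (40 µg protein) incubated with 1.7 nM (final) [3H]ZM241385 in 50 mM Tris·HCl pH 7.4, 2 h at 25 °C with shaking. Nonspecific binding defined with 100 µM CGS21680. Filtered over GF/B, washed three times with ice-cold buffer. Compounds giving ≥50% inhibition at 10 µM went to concentration-response curves. pKi values, n=3 in duplicate.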

Adenosine receptor A2a, sequence (P29274 whole entry): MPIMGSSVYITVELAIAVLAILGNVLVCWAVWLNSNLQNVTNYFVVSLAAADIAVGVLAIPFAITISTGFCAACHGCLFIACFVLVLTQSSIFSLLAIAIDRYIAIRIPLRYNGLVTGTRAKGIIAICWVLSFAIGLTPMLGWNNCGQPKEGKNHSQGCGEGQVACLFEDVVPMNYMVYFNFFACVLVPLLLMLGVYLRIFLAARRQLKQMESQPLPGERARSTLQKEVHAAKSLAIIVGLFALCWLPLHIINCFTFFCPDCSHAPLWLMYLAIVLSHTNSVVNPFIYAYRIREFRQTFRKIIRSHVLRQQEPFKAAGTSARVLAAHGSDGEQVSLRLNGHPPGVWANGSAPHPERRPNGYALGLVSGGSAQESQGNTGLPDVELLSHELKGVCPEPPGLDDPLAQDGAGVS

Row | Compound | Ki [µM]
1 | COc1cc(/C=N/Nc2ncnc3sc4c(c23)CCCC4)ccc1O | 5.01
2 | N=C(NC(=O)C(Cc1ccccc1)N1C(=O)c2ccccc2C1=O)Nc1nc2ccccc2o1 (configuration not stated) | 3.98
3 | N#CCSc1nc2cc(C(=O)N3CCC(C(N)=O)CC3)ccc2c2nc3ccccc3n12 | 1
4 | O=C(CCN1C(=O)c2ccccc2C1=O)Nc1nc2ccccc2s1 | 5.01
5 | Cc1cc(NC(=O)CSc2nc3ccccc3c3nc4ccccc4n23)n[nH]1 | 0.631
6 | CCOC(=O)c1nc[nH]c1/N=N/c1c(O)ccc2ccccc12 | 1.26
7 | Cc1n[nH]c(C)c1S(=O)(=O)N1CCC(C(=O)Nc2nc3c(C)cccc3s2)CC1 | 1
8 | Nc1ccc(C(=O)Nc2ccc(O)c(-c3nc4ccccc4[nH]3)c2)cc1 | 1.58
9 | Cc1cccc2sc(NC(=O)CNS(=O)(=O)c3cccs3)nc12 | 1.58
10 | N/C(=N\C(=O)CN1C(=O)C2CCCCC2C1=O)Nc1nc2ccccc2s1 (configuration not stated) | 5.01
11 | CC1=C(C(=O)Nc2nc3ccccc3s2)C(c2ccco2)C(C#N)=C(SCC(N)=O)N1 (configuration not stated) | 6.31
12 | Cc1ccc2[nH]c3nc(SCC(=O)Nc4ncc(C)s4)nnc3c2c1 | 3.98
13 | Cc1nc2[nH]c3ccccc3n2c(=O)c1CCOC(=O)C1CCCCC1 | 2.51
14 | CC1CCN(C(=O)c2ccc3c(=O)[nH]c4c(-c5ccccc5)nnn4c3c2)CC1 | 2.51
15 | COCC1=CC(O)N=C(Nc2nc(C)c3ccccc3n2)N1 (configuration not stated) | 0.631
16 | N#C/C(=N\Nc1ccc(S(N)(=O)=O)cc1)c1nc2ccccc2[nH]1 | 5.01
17 | O=C1c2ccccc2C(=O)c2cc(OCC(O)CN3CCCCC3)ccc21 (configuration not stated) | 5.01
18 | CCCc1nn(C)c2c(=O)[nH]c(-c3cc(S(=O)(=O)N4CCN(C)CC4)ccc3OCC)nc12 [SILDENAFIL] | 0.2

These molecules were tested against Beta-2 adrenergic receptor (Homo sapiens, UniProt P07550) (assay: Displacement of [3H]dihydroalprenolol from human ADRB2 expressed in HEK293T cells after 1 hr by liquid scintillation counter).
Type: cell-based, HEK-293T
How it was run: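 HEK293T cells transiently transfected with ADRB2 using PEI, harvested 48 h later for membranes. Membranes incubated at room temperature for 1 h with 1 nM [3H]-dihydroalprenolol in HEPES pH 7.4 with CaCl2, MgCl2, NaCl and 0.5% BSA. Filtered on GF/C presoaked in PEI, washed with ice-cold buffer plus 500 mM NaCl. Compounds giving ≥50% inhibition at 10 µM went to concentration-response curves. Ki by nonlinear regression, n=3 in triplicate.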

Beta-2 adrenergic receptor, sequence (P07550 whole entry): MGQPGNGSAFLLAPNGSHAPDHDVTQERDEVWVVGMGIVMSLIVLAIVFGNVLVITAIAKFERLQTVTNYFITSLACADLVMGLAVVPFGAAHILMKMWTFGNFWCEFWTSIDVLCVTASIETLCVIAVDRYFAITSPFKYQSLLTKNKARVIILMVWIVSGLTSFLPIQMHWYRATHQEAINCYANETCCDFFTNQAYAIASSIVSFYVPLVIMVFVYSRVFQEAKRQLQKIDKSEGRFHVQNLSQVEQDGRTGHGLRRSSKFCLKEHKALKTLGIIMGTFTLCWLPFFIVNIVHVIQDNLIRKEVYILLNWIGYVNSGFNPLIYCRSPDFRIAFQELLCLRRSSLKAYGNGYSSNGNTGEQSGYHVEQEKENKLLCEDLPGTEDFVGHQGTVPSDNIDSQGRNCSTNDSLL

Row | Compound | Ki [µM]
19 | Cc1ccc(C(C)C)c(OCC(O)CN2CCN(CCO)CC2)c1 (configuration not stated) | 39.8
20 | CC(=O)c1c(CSc2ccccc2)oc2ccc(O)c(CN(C)C)c12 | 39.8
21 | O=C1Cc2ccccc2Sc2c(OCCN3CCCCC3)cccc21 | 794
22 | Cc1ccc(C)c(OCC(O)CNC2CCCC2)c1 (configuration not stated) | 2
23 | Cc1ccc(C(C)C)c(OCC(O)CN2CCCCC2)c1 (configuration not stated) | 0.794
24 | Cc1nc2ccc(O)c(CN(C)C)c2[nH]1 | 25.1

The molecules below were run against Sphingosine 1-phosphate receptor 1 (Homo sapiens, UniProt P21453) (assay: Induction of beta-arrestin2 recruitment to human S1PR1 expressed in CHOK1 cells after 2 hrs by beta-galactosidase assay).
Type: cell-based, CHO-K1
How it was run: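 PathHunter enzyme-fragment-complementation CHO-K1 S1PR1 β-arrestin cells seeded at 10,000/well in OPTI-MEM and held overnight at 37 °C. Compound added for 2 h at 37 °C, then 1 h at room temperature. Lysed with detection reagent and read by chemiluminescence after 2 h dark. Recruitment referenced to AUY954 (1 µM). Hits with ≥30% recruitment went to dose-response. pEC50, n=1 in triplicate.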

Sphingosine 1-phosphate receptor 1, sequence (P21453 whole entry): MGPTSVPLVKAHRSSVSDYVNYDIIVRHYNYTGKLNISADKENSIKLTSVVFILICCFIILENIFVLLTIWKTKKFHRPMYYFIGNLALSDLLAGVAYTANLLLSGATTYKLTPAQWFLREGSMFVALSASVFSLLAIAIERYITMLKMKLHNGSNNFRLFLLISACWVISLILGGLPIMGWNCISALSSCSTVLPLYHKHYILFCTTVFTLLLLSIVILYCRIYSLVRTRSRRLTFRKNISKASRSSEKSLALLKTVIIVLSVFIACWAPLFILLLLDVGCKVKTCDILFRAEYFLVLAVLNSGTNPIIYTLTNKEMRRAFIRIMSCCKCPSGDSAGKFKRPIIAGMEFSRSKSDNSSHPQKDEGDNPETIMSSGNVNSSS

Row | Compound | EC50 [µM]
25 | O=C(Nc1nc2ccc(-c3nc4ccccc4[nH]3)cc2s1)C1CCCCC1 | 20
26 | CC(=O)N1CCc2cc(Br)cc(S(=O)(=O)N3CCC(O)(c4cccc(C(F)(F)F)c4)CC3)c21 | 31.6
27 | Cc1ccc(S(=O)(=O)Nc2nc3n(n2)C(c2ccccc2)C=C(c2ccccc2)N3)cc1 (configuration not stated) | 50.1

Reference: ChEMBL document CHEMBL2069177, “A prospective cross-screening study on G-protein-coupled receptors: lessons learned in virtual compound library design” (J Med Chem, 2012)
